The results in this text go back to ChEMBL document CHEMBL3351600, “Sulfur, selenium and tellurium pseudopeptides: synthesis and biological evaluation” (Bioorg Med Chem, 2014).

The structures appear in SMILES notation.

For one data set, the system named is Staphylococcus aureus. Briefly: Antimicrobial activity against Staphylococcus aureus assessed as inhibition at 20 ug/6 mm disk after 1 to 2 days by agar diffusion assay. Type of data set: functional. The method in brief: (§1)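 Standard agar diffusion: 6-mm paper disks loaded with 20 µg of compound were placed on inoculated plates. Inhibition-zone diameter (mm) was read after 1 and 2 days of growth.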
Background: Agar diffusion results depend on both activity and mobility in agar.

The nature of data set [1]: Lipophilicity, log K of the compound by HPLC analysis.
The test system of another data set is Saccharomyces cerevisiae. Briefly: Antimicrobial activity against Saccharomyces cerevisiae assessed as inhibition at 20 ug/6 mm disk after 1 to 2 days by agar diffusion assay. The data set is classed as functional. The method, boiled down: as §1
The subject of another data set is Pseudomonas aeruginosa. Briefly: Antimicrobial activity against Pseudomonas aeruginosa assessed as inhibition at 20 ug/6 mm disk after 1 to 2 days by agar diffusion assay. Type of data set: functional. The method, boiled down: as §1
The nature of data set [2]: Octanol-water partition coefficient, log P of the compound by HPLC analysis. The data set is classed as physicochemical. The method, boiled down: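 Lipophilicity was measured by reversed-phase HPLC on a Nucleosil C18 column with isocratic water/methanol (3:1) at 0.5 ml/min and UV detection at 230 and 245 nm. Dead time was set with thiourea (t0 0.728 min). Retention factor was k = (tR − t0)/t0, and log P came from a calibration against at least six reference compounds.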

For another data set, the system named is Mycolicibacterium phlei. The experiment in a line: Antimicrobial activity against Mycobacterium phlei assessed as inhibition at 20 ug/6 mm disk after 1 to 2 days by agar diffusion assay. Type of data set: functional. The method, boiled down: as §1
The next data set has as its system Escherichia coli. The experiment in a line: Antimicrobial activity against Escherichia coli tolC assessed as inhibition at 20 ug/6 mm disk after 1 to 2 days by agar diffusion assay. Type of data set: functional. The method, boiled down:
as §1

The next data set relates to Candida albicans. Briefly: Antimicrobial activity against Candida albicans assessed as inhibition at 20 ug/6 mm disk after 1 to 2 days by agar diffusion assay. Type of data set: functional. The method in brief:
as §1

A further data set concerns Micrococcus luteus. Briefly: Antimicrobial activity against Micrococcus luteus assessed as inhibition at 20 ug/6 mm disk after 1 to 2 days by agar diffusion assay. The data set is classed as functional. The method in brief:
as §1

A further data set deals with Aspergillus niger. Briefly: Antimicrobial activity against Aspergillus niger assessed as inhibition at 20 ug/6 mm disk after 1 to 2 days by agar diffusion assay. Type of data set: functional. The method, boiled down: as §1
The subject of data set [3] is A-431. The experiment in a line: Cytotoxicity against human A431 cells assessed as cell viability after 24 hrs incubation by MTT assay. The data set is classed as functional, cell-based. To be noted: A-431, 24 h. The method, boiled down:
(§2)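 Cell lines came from DSMZ; primary human fibroblasts served as non-cancer controls. Cells were grown in medium with 10% FCS, seeded at 50,000 cells/ml, and grown 2 days at 37 °C, 10% CO2. Serial dilutions were then added for 24 h. MTT (final 0.5 mg/ml) was added for 2 h. Formazan was pelleted, PBS-washed, dissolved in isopropanol/0.4% HCl and read at 590 nm. Two parallel experiments were run. IC50 was taken as the concentration giving 50% of untreated-control absorbance.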
(In general: Formazan colour is commonly taken as a measure of viable cells.)

The test system of the next data set is MCF7. The experiment in a line: Cytotoxicity against human MCF7 cells assessed as cell viability after 24 hrs incubation by MTT assay. The data set is classed as functional, cell-based. To be noted: MCF7, 24 h. The method, boiled down: as §2
Data set [4] in a line: Cytotoxicity against human fibroblasts assessed as cell viability after 24 hrs incubation by MTT assay. Type of data set: cell-based. The settings on record: Fibroblast. The method, boiled down: as §2
Another data set concerns Klebsiella pneumoniae. Briefly: Antimicrobial activity against Klebsiella pneumoniae assessed as inhibition at 20 ug/6 mm disk after 1 to 2 days by agar diffusion assay. Type of data set: functional. The method in brief:
as §1

Data set [5] has as its system A-431. Briefly: Reduction in ROS in human A431 cells assessed as decrease in hydrogen peroxide level at 0.1 to 10 ng/ml after 1 hr by DCHFA assay. Type of data set: functional, cell-based. The method, boiled down: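 A-431 cells were seeded at 10^5 per well and exposed to a range of compound concentrations for 1 h. They were then loaded with DCHFA probe for 30 min in the dark. Fluorescence was read immediately at ex/em 485/528 nm and expressed as arbitrary units per 10^5 cells.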

In turn, `O=C(COC(=O)/C=C/c1ccccc1)NCCC[Te]c1ccccc1` registered a Retention_time of 1.356 min. In addition, the “diameter of the inhibition zone (DIZ)” value in the data set with Staphylococcus aureus was 0 mm. In [1], the “log K” value is reported as -0.06. Besides, in the data set on Saccharomyces cerevisiae, the “diameter of the inhibition zone (DIZ)” value came to 0 mm. The “diameter of the inhibition zone (DIZ)” value in the data set on Pseudomonas aeruginosa was 0 mm. For the same compound, the logP (in general, the decadic logarithm of the partition coefficient of the neutral form, usually between octanol and water) in [2] turned out to be 3.01. Further, the “diameter of the inhibition zone (DIZ)” value in the data set on Mycolicibacterium phlei came to 0 mm. Moreover, the “diameter of the inhibition zone (DIZ)” value with Escherichia coli is reported as 0 mm. For the same compound, the “diameter of the inhibition zone (DIZ)” value with Candida albicans is reported as 0 mm. The “diameter of the inhibition zone (DIZ)” value in the data set on Micrococcus luteus was 7 mm. For the same compound, in the data set with Aspergillus niger, the “diameter of the inhibition zone (DIZ)” value came to 0 mm. For the same compound, the IC50 (usually the concentration that gives 50% inhibition) with A-431 [3] came out at 6 µM. The IC50 in the data set with MCF7 worked out at 1 µM. Further, in data set [4], the IC50 was 11 µM. In the data set with Klebsiella pneumoniae, the “diameter of the inhibition zone (DIZ)” value was determined as 0 mm. Moreover, in the data set with A-431 [5], the Activity entry is “Dose-dependent effect”.

`O=C(COC(=O)C#Cc1ccccc1)NCCC[Te]c1ccccc1`: the Retention_time is listed as 0.794 min. In addition, in the data set on Staphylococcus aureus, the “diameter of the inhibition zone (DIZ)” value is 0 mm. Also, the “log K” value in data set [1] was -1.04. Besides, the “diameter of the inhibition zone (DIZ)” value in the data set on Saccharomyces cerevisiae was 0 mm. Further, in the data set with Pseudomonas aeruginosa, the “diameter of the inhibition zone (DIZ)” value is recorded as 0 mm. In data set [2], the logP was found to be 0.9. The “diameter of the inhibition zone (DIZ)” value with Mycolicibacterium phlei is recorded as 15 mm. Moreover, the “diameter of the inhibition zone (DIZ)” value in the data set on Escherichia coli worked out at 0 mm. Also, the “diameter of the inhibition zone (DIZ)” value in the data set with Candida albicans was found to be 0 mm. Besides, in the data set with Micrococcus luteus, the “diameter of the inhibition zone (DIZ)” value is recorded as 9 mm. For the same compound, the “diameter of the inhibition zone (DIZ)” value with Aspergillus niger is on record as 0 mm. For the same compound, the IC50 in the data set on A-431 [3] worked out at 7 µM. Moreover, in the data set with MCF7, the IC50 was found to be 1 µM. Further, the IC50 in data set [4] was found to be 7 µM. The “diameter of the inhibition zone (DIZ)” value in the data set on Klebsiella pneumoniae worked out at 0 mm. Besides, the Activity result in the data set with A-431 [5] is “Dose-dependent effect”.

As to `COc1ccc(N(CC(=O)NCCC[Se]c2ccccc2)C(=O)C#Cc2ccccc2)cc1`, the Retention_time turned out to be 1.134 min. Moreover, the “diameter of the inhibition zone (DIZ)” value in the data set with Staphylococcus aureus worked out at 0 mm. In [1], the “log K” value is listed as -0.25. The “diameter of the inhibition zone (DIZ)” value with Saccharomyces cerevisiae stood at 0 mm. Besides, the “diameter of the inhibition zone (DIZ)” value in the data set on Pseudomonas aeruginosa is listed as 0 mm. In data set [2], this compound registered a logP of 2.6. Further, in the data set on Mycolicibacterium phlei, the “diameter of the inhibition zone (DIZ)” value was found to be 0 mm. In the data set with Escherichia coli, the “diameter of the inhibition zone (DIZ)” value was determined as 0 mm. In the data set on Candida albicans, the “diameter of the inhibition zone (DIZ)” value is given as 0 mm. In addition, the “diameter of the inhibition zone (DIZ)” value with Micrococcus luteus came out at 0 mm. Also, the “diameter of the inhibition zone (DIZ)” value with Aspergillus niger came to 19 mm. Moreover, the IC50 in the data set with A-431 [3] is at least 100 µM. The IC50 in the data set on MCF7 was at least 100 µM. The IC50 in [4] is at least 100 µM. For the same compound, the “diameter of the inhibition zone (DIZ)” value in the data set on Klebsiella pneumoniae was determined as 0 mm.

In turn, `COc1ccc(N(CC(=O)NCCCSc2ccccc2)C(=O)CNC(=O)OC(C)(C)C)cc1` came in with a Retention_time of 2.17 min. In addition, the “diameter of the inhibition zone (DIZ)” value with Staphylococcus aureus is on record as 0 mm. For the same compound, the “log K” value in [1] stood at 0.3. In addition, the “diameter of the inhibition zone (DIZ)” value with Saccharomyces cerevisiae was determined as 0 mm. Further, the “diameter of the inhibition zone (DIZ)” value in the data set on Pseudomonas aeruginosa turned out to be 0 mm. In data set [2], the logP came out at 3.12. Besides, the “diameter of the inhibition zone (DIZ)” value in the data set on Mycolicibacterium phlei was 0 mm. The “diameter of the inhibition zone (DIZ)” value with Escherichia coli was found to be 0 mm. The “diameter of the inhibition zone (DIZ)” value in the data set with Candida albicans was 0 mm. Besides, the “diameter of the inhibition zone (DIZ)” value in the data set on Micrococcus luteus came to 0 mm. Besides, the “diameter of the inhibition zone (DIZ)” value in the data set with Aspergillus niger worked out at 0 mm. In the data set with A-431 [3], the IC50 was at least 100 µM. For the same compound, in the data set on MCF7, the concentration for half-maximal inhibition (IC50) is at least 100 µM. Further, the IC50 in data set [4] was at least 100 µM. The “diameter of the inhibition zone (DIZ)” value in the data set on Klebsiella pneumoniae is on record as 0 mm.
